In general, inhibition refers to the drop in the measured response relative to a control, in per cent. The term pIC50 denotes the negative decadic logarithm of the IC50, by convention in mol/L.

pIC50: −log10 of the molar value.

Experimental findings from ChEMBL document CHEMBL3351692, “Discovery and optimization of 1,3,5-trisubstituted pyrazolines as potent and highly selective allosteric inhibitors of protein kinase C-ζ” (J Med Chem, 2014) are described below.

One series deals with RAW264.7. Kind of series: Cytotoxicity against mouse RAW264.7 cells assessed as living cells at 7.5 uM by MTT assay. Particulars: raw264.7, 7.5 µM. Format: cell-based. In a few lines: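 RAW 264.7 macrophages: MTT viability assay run in parallel with each nitrite (Griess) experiment, same cell line and same compound treatment conditions.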
In general terms: Tetrazolium dyes change colour on reduction, which living cells bring about.

The target of series [1] is T1, Protein kinase C iota type (Homo sapiens) (UniProt P41743).
T1 sequence (whole entry): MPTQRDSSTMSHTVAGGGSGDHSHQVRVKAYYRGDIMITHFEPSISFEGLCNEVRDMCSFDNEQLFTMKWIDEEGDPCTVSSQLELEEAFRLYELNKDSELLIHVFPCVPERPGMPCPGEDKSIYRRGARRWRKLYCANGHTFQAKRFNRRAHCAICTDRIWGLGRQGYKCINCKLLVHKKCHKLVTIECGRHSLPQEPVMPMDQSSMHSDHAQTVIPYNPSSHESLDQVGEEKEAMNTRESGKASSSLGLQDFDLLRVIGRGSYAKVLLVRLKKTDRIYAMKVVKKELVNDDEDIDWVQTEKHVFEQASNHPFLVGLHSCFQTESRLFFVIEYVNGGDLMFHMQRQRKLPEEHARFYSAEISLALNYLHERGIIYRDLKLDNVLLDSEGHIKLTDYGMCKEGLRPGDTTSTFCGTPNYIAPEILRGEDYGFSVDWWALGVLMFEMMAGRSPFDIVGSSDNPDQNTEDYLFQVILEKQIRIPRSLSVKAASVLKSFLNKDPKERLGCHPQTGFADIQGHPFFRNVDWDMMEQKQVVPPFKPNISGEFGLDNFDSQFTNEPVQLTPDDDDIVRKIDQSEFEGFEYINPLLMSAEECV
Nature of the series: Inhibition of PKCiota (unknown origin) at 20 uM. An outline of the steps: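 Cell-free radiometric kinase assay with purified recombinant PKCι under conditions similar to the PKCζ assay. Reaction mixtures preincubated 4 min at 37 °C, then phosphorylation started with γ32P-ATP/Mg2+. Mean of at least two experiments.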

Series [2] concerns the target T2, Protein kinase C zeta type (Homo sapiens, UniProt Q05513).
T2 sequence (Q05513 whole entry): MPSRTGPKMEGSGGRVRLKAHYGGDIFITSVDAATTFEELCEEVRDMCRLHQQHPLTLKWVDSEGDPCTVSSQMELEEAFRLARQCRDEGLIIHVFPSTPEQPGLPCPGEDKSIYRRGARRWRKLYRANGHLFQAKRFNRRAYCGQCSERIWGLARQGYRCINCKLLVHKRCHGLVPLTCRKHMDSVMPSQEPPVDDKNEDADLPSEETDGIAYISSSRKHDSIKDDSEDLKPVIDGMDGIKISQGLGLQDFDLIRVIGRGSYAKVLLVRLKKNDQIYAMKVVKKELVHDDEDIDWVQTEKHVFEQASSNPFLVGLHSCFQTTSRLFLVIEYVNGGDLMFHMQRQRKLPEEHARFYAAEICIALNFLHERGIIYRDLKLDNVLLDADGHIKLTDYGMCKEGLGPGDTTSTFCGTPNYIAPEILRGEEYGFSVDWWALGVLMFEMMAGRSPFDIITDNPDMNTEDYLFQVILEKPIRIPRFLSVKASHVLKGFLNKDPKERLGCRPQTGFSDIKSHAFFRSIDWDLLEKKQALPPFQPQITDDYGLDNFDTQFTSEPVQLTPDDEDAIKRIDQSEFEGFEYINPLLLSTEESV
Kind of series: Inhibition of human PKCzeta assessed as phosphorylation reaction after 4 mins incubation by cell-free assay.

The target of series [3] is T2, Protein kinase C zeta type. Nature of the series: Inhibition of PKCzeta in human U937 cells assessed as inhibition of TNFalpha-induced NF-kappaB activation by reporter gene assay. Format: cell-based, U-937. (In general: A reporter such as luciferase makes a cellular process visible.)

With `CC(C)(C)C1=NN(c2ccc(F)c(F)c2)C(c2ccc(O)cc2)C1` (centres undefined), the Activity result with RAW264.7 was “Non-toxic”. The compound also returned an inhibition in series [1] of 23.7%.

`Oc1ccc(C2=NN(c3cccc(Cl)c3)C(c3ccc(O)c(F)c3)C2)c(O)c1` (centres undefined): the results for the pIC50 in series [2] and in series [3] were above 7.00 and 5.96, respectively. The Activity result with RAW264.7 is listed as “Non-toxic”.

For `CC(C)(C)C1=NN(c2ccc(F)cc2F)C(c2ccc(O)cc2)C1` (centres undefined), the Activity entry with RAW264.7 is listed as “Non-toxic”.

Consider `CC(C)(C)C1=NN(c2ccc(F)c(Cl)c2)C(c2ccc(O)cc2)C1` (centres undefined), for which the pIC50 is 6.05 in series [2] and 5.72 in series [3]. Also, the Activity result in the series with RAW264.7 is recorded as “Non-toxic”. This compound registered an inhibition in series [1] of 31.6%.

`CC(C)(C)C1=NN(c2ccc(F)cc2)C(c2ccc(O)cc2)C1` (centres undefined): the pIC50 in series [2] is 5.03. The Activity entry in the series with RAW264.7 is recorded as “Non-toxic”.

Regarding `Oc1ccc(C2CC(c3ccccc3O)=NN2c2cccc(Cl)c2)cc1F` (centres undefined), the pIC50 in series [2] was 5.54. For the same compound, the Activity result in the series with RAW264.7 is “Non-toxic”. Moreover, the inhibition in series [1] came to 25.2%.

In the case of `CC(C)(C)C1=NN(c2ccc(Cl)cc2)C(c2ccc(O)c(F)c2)C1` (centres undefined), the pIC50 in series [2] was 5.42; in series [3], 5.43. Also, the Activity result with RAW264.7 is listed as “Non-toxic”. Moreover, the inhibition in series [1] was 29.7%.

As for `CC(C)(C)C1=NN(c2ccc(Cl)cc2)C(c2ccc(C#N)cc2)C1` (centres undefined), the Activity result in the series with RAW264.7 is listed as “Non-toxic”.

For the compound `CC(C)(C)C1=NN(c2ccc(Br)cc2)C(c2ccc(O)cc2)C1` (centres undefined), the pIC50 in series [2] is 4.94. For the same compound, in the series with RAW264.7, the Activity result was “Non-toxic”.

As for `Oc1ccc(C2CC(c3ccccn3)=NN2c2cccc(Cl)c2)cc1` (centres undefined), in series [2], the pIC50 was 5.21. The Activity entry with RAW264.7 is reported as “Non-toxic”. Further, the inhibition in series [1] came to 24.1%.

With `COc1ccccc1C1=NN(c2ccc(Cl)cc2)C(c2ccc(O)cc2)C1` (centres undefined), in the series on RAW264.7, the Activity entry is given as “Non-toxic”.

Take `CC(C)(C)C1=NN(c2ccccc2F)C(c2ccc(O)cc2)C1` (centres undefined): the Activity result in the series with RAW264.7 is “Non-toxic”.

As to `Oc1ccc(C2CC(c3cccs3)=NN2c2ccc(Cl)cc2)cc1` (centres undefined), the Activity entry with RAW264.7 is given as “Non-toxic”.

Take `CC(C)(C)C1=NN(c2cccc(Cl)c2)C(c2ccc(O)cc2)C1` (centres undefined): the pIC50 in series [2] is 5.28. Also, in the series with RAW264.7, the Activity result is “Non-toxic”. The compound further came in with an inhibition in series [1] of 43.5%.

Turning to `CC(C)(C)C1=NN(c2c(Cl)cccc2Cl)C(c2ccc(O)cc2)C1` (centres undefined), the Activity result in the series with RAW264.7 is reported as “Non-toxic”.

Take `CCOc1ccccc1C1=NN(c2ccc(Cl)cc2)C(c2ccc(O)cc2)C1` (centres undefined): the Activity entry in the series with RAW264.7 is given as “Non-toxic”.

For `Cc1ccc(N2N=C(C(C)(C)C)CC2c2ccc(O)cc2)cc1` (centres undefined), in the series with RAW264.7, the Activity result was “Non-toxic”.

Consider `Oc1ccc(C2CC(c3ccccc3O)=NN2c2ccc(Cl)cc2)cc1O` (centres undefined), for which the pIC50 in series [2] is above 7.00. For the same compound, the Activity result in the series on RAW264.7 was “Non-toxic”. Also, the inhibition in series [1] amounted to 44.1%.

With `CC(C)(C)C1=NN(c2ccc(Cl)cc2Cl)C(c2ccc(O)cc2)C1` (centres undefined), the Activity result in the series with RAW264.7 was “Non-toxic”.

Regarding `Cc1cccc(N2N=C(C(C)(C)C)CC2c2ccc(O)cc2)c1` (centres undefined), in the series with RAW264.7, the Activity result is given as “Non-toxic”. Besides, in series [1], the inhibition worked out at 13.9%.

Consider `CC(C)(C)C1=NN(c2ccc(C(=O)O)cc2)C(c2ccc(O)cc2)C1` (centres undefined), for which the Activity result in the series with RAW264.7 is recorded as “Non-toxic”.

In the case of `Oc1ccc(C2CC(c3ccccc3Cl)=NN2c2ccc(Cl)cc2)cc1` (centres undefined), the Activity entry with RAW264.7 was “Non-toxic”.

For the compound `CC(C)(C)C1=NN(c2ccc(F)c(F)c2F)C(c2ccc(O)cc2)C1` (centres undefined), the pIC50 is 6.15 in series [2] and 5.51 in series [3]. Moreover, the Activity result in the series with RAW264.7 is given as “Non-toxic”. For the same compound, the inhibition in series [1] is 7.8%.

For `CC(C)(C)C1=NN(c2ccc(O)cc2)C(c2ccc(O)cc2)C1` (centres undefined), the Activity entry with RAW264.7 is recorded as “Non-toxic”.

Turning to `CC1C(c2ccccc2O)=NN(c2cccc(Cl)c2)C1c1ccc(O)c(F)c1` (centres undefined), the Activity result in the series with RAW264.7 is given as “Non-toxic”. Further, in series [1], the inhibition worked out at 23.1%.

As to `CC(C)(C)C1=NN(c2ccc(C(F)(F)F)cc2)C(c2ccc(O)cc2)C1` (centres undefined), the pIC50 in series [2] is 5.06. For the same compound, the Activity result in the series on RAW264.7 was “Non-toxic”.

For the compound `CC(C)c1ccc(N2N=C(C(C)(C)C)CC2c2ccc(O)cc2)cc1` (centres undefined), the Activity result in the series on RAW264.7 is on record as “Non-toxic”.

For the compound `Oc1ccccc1C1=NN(c2cccc(Cl)c2)C(c2ccc(O)c(F)c2F)C1` (centres undefined), the pIC50 in series [2] was 5.18; in series [3] it was 5.85. For the same compound, in the series with RAW264.7, the Activity entry is given as “Non-toxic”. This compound also displayed an inhibition in series [1] of 39.2%.

On to `Oc1ccccc1C1=NN(c2cccc(Cl)c2)C(c2cc(F)c(O)c(F)c2)C1` (centres undefined), for which the pIC50 in series [2] is 4.95; in series [3] it was 5.60. Moreover, the Activity result in the series on RAW264.7 is listed as “Non-toxic”. This compound showed an inhibition in series [1] of 45.2%.

For `CC(C)(C)C1=NN(c2cccc(C(F)(F)F)c2)C(c2ccc(O)cc2)C1` (centres undefined), the pIC50 in series [2] and in series [3] was 5.57 in each case. In addition, in the series on RAW264.7, the Activity entry was “Non-toxic”. Further, the inhibition in series [1] is 17%.

Take `Oc1ccc(C2CC(c3ccc[nH]3)=NN2c2cccc(Cl)c2)cc1` (centres undefined): in the series on RAW264.7, the Activity entry is given as “Non-toxic”. The same compound displayed an inhibition in series [1] of 20.3%.

For the compound `Nc1ccc(C2=NN(c3ccc(Cl)cc3)C(c3ccc(O)cc3)C2)cc1` (centres undefined), the pIC50 in series [2] was 5.27. Also, in the series on RAW264.7, the Activity result is listed as “Non-toxic”. The compound also displayed an inhibition in series [1] of 38.7%.

On to `Oc1ccc(C2CC(c3ccccc3)=NN2c2ccc(Cl)cc2)cc1` (centres undefined), for which the pIC50 in series [2] is 5.46. The Activity result in the series with RAW264.7 was “Non-toxic”. In series [1], this compound showed an inhibition of 31.6%.

For `CC(C)(C)C1=NN(c2ccc(Cl)cc2)C(c2cccc(O)c2)C1` (centres undefined), the pIC50 in series [2] is 5.28; in series [3] it was 5.70. For the same compound, the Activity result with RAW264.7 is “Non-toxic”. Besides, in series [1], the inhibition came to 17.4%.

As for `Oc1ccc(C2CC(c3ccccc3)=NN2c2cccc(Cl)c2)cc1` (centres undefined), the pIC50 in series [2] is 5.68. Moreover, the Activity result in the series with RAW264.7 is “Non-toxic”. Also, the inhibition in series [1] turned out to be 45.5%.

On to `Cc1ccc(N2N=C(C(C)(C)C)CC2c2ccc(O)cc2)c(C)c1` (centres undefined), for which, in the series on RAW264.7, the Activity entry is “Non-toxic”.

With `CC(C)(C)C1=NN(c2cccc(F)c2)C(c2ccc(O)cc2)C1` (centres undefined), in series [2], the negative-log IC50 (pIC50) was 5.66. The Activity result in the series with RAW264.7 is “Non-toxic”. Also, the inhibition in series [1] turned out to be 19.3%.

On to `CC(C)(C)C1=NN(c2ccc(O)cc2)C(c2ccc(Cl)cc2)C1` (centres undefined), for which the Activity result in the series on RAW264.7 is “Non-toxic”.
